Converted amounts (≈) assume the structure as drawn. Peptide text beside a SMILES is read from it.
Key:
[1] = Selectivity index, Ratio of MIC for Escherichia coli BL21 to fraction of human erythrocyte hemolysis at 64 uM; assay type: functional
[2] = Selectivity index, Ratio of MIC for Pseudomonas aeruginosa PAO1 to fraction of human erythrocyte hemolysis at 64 uM; assay type: functional
[3] = tested on: Escherichia coli; assay: Antimicrobial activity against Escherichia coli BL21; assay type: functional
Summary of the method: (§1)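 MICs were determined by standard methods on the gram-negative strains and on S. aureus strains 6538p (methicillin-sensitive) and BBA-41 (methicillin-resistant). Peptides had acetylated N termini and amidated C termini, and were purified by RP-HPLC. Reported as the range of values seen in at least three independent experiments.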

[4] = tested on: J774.A1; assay: Cytotoxicity against mouse […] cell assessed as survival rate; assay type: functional; design: concentration or dose not given beside the values
Summary of the method: (§2)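 Cultured murine macrophages were exposed to peptide at a final concentration of 30 μM or 10 μM, depending on the peptide. Viability was read by MTT conversion to formazan. Results are percent survival versus buffer-treated controls, as mean and standard error of the mean of at least three independent experiments.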

[5] = tested on: Staphylococcus aureus; assay: Antimicrobial activity against Staphylococcus aureus 6538p; assay type: functional; summary of the method: as §1
[6] = tested on: Staphylococcus aureus; assay: Antimicrobial activity against Staphylococcus aureus BBA-41; assay type: functional; summary of the method: as §1
[7] = organism: Homo sapiens; assay: Hemolysis of human erythrocyte at 64 uM; assay type: ADME
Summary of the method: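 Peptide (64 μM) was incubated with a 1% suspension of fresh human erythrocytes at 37°C for 1 h. Released hemoglobin was measured and expressed relative to cells lysed with 1% Triton X-100. Values are means of multiple independent experiments.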

[8] = tested on: Pseudomonas aeruginosa; assay: Antimicrobial activity against Pseudomonas aeruginosa PAO1; assay type: functional; summary of the method: as §1
[9] = Selectivity index, Ratio of MIC for Staphylococcus aureus 6538p to fraction of human erythrocyte hemolysis at 64 uM; assay type: functional
[10] = tested on: RAW264.7; assay: Cytotoxicity against mouse RAW264.7 cell assessed as survival rate; assay type: functional; design: concentration or dose not given beside the values; summary of the method: as §2
[11] = Selectivity index, Ratio of MIC for Staphylococcus epidermidis to fraction of human erythrocyte hemolysis at 64 uM; assay type: functional
[12] = tested on: Staphylococcus epidermidis; assay: Antimicrobial activity against Staphylococcus epidermidis; assay type: functional
[13] = tested on: RAW264.7; assay: Cytotoxicity against mouse RAW264.7 cell assessed as survival rate at 10 uM; assay type: functional; summary of the method: as §2
[14] = tested on: J774.A1; assay: Cytotoxicity against mouse […] cell assessed as survival rate at 10 uM; assay type: functional; summary of the method: as §2

Row | SMILES | MIC [3] | MIC [5] | MIC [6] | MIC [8] | MIC [12] | Selectivity Index [1] | Selectivity Index [2] | Activity [4] | Hemolysis [7] | Selectivity Index [9] | Activity [10] | Selectivity Index [11] | Activity [13] | Activity [14]
1 | CC[C@H](C)[C@H](NC(=O)[C@H](CCCCN)NC(=O)[C@H](CCCCN)NC(=O)[C@H](Cc1ccccc1)NC(=O)[C@H](CC(C)C)NC(=O)[C@H](CCCCN)NC(=O)[C@H](Cc1c[nH]c2ccccc12)NC(=O)[C@H](CCCCN)NC(C)=O)C(=O)NCC(=O)N[C@@H](C)C(=O)N[C@H](C(=O)N[C@@H](CC(C)C)C(=O)N[C@@H](CCCCN)C(=O)N[C@@H](CCCCN)C(=O)N[C@@H](CC(C)C)C(N)=O)C(C)C (Ac-KWKLFKKIGAVLKKL-NH2) | 1 µM (≈ 1.84 µg/mL) | 4 µM (≈ 7.37 µg/mL) | 8 µM (≈ 14.7 µg/mL) | 2 µM (≈ 3.68 µg/mL) | 0.25 µM (≈ 0.46 µg/mL) | 6.25 | 6.25 | 74% | 4% | 3 | 88% | 48 |  | 
2 | CC[C@H](C)[C@H](NC(=O)[C@H](CCCCN)NC(=O)[C@H](CCCCN)NC(=O)[C@H](Cc1ccccc1)NC(=O)[C@H](CC(C)C)NC(=O)[C@H](CCCCN)NC(=O)[C@H](Cc1c[nH]c2ccccc12)NC(=O)[C@H](CCCCN)NC(C)=O)C(=O)NCC(=O)N[C@@H](CCCCN)C(=O)N[C@H](C(=O)N[C@@H](CC(C)C)C(=O)N[C@@H](CCCCN)C(=O)N[C@@H](CCCCN)C(=O)N[C@@H](CC(C)C)C(N)=O)C(C)C (Ac-KWKLFKKIGKVLKKL-NH2) | 1 µM (≈ 1.9 µg/mL) | 4 µM (≈ 7.59 µg/mL) | 16 µM (≈ 30.4 µg/mL) | 1 µM (≈ 1.9 µg/mL) | 0.25 µM (≈ 0.475 µg/mL) | 12.5 | 6.25 | 45% | 8% | 1.5 | 57% | 50 |  | 
3 | CC[C@H](C)[C@H](NC(=O)[C@H](CCCCN)NC(=O)[C@H](CCCCN)NC(=O)[C@H](Cc1ccccc1)NC(=O)[C@H](CCCCN)NC(=O)[C@H](CCCCN)NC(=O)[C@H](Cc1c[nH]c2ccccc12)NC(=O)[C@H](CCCCN)NC(C)=O)C(=O)NCC(=O)N[C@@H](C)C(=O)N[C@H](C(=O)N[C@@H](CC(C)C)C(=O)N[C@@H](CCCCN)C(=O)N[C@@H](CCCCN)C(=O)N[C@@H](CC(C)C)C(N)=O)C(C)C (Ac-KWKKFKKIGAVLKKL-NH2) | 1 µM (≈ 1.86 µg/mL) | > 16 µM | > 16 µM | 1 µM (≈ 1.86 µg/mL) | 0.5 µM (≈ 0.928 µg/mL) | 16.7 | 8.3 | 94% | 3% | <0.5 | 104% | 68 |  | 

The next compounds have a lower MIC [3] than those just listed; values first:

Row | MIC [3] | MIC [5] | MIC [6] | MIC [8] | MIC [12] | SMILES | Selectivity Index [1] | Selectivity Index [2] | Activity [4] | Hemolysis [7] | Selectivity Index [9] | Activity [10] | Selectivity Index [11] | Activity [13] | Activity [14]
4 | 0.5 µM (≈ 0.935 µg/mL) | 1 µM (≈ 1.87 µg/mL) | 4 µM (≈ 7.48 µg/mL) | 1 µM (≈ 1.87 µg/mL) | 0.5 µM (≈ 0.935 µg/mL) | CC[C@H](C)[C@H](NC(=O)[C@H](CCCCN)NC(=O)[C@H](CCCCN)NC(=O)[C@H](Cc1ccccc1)NC(=O)[C@H](CC(C)C)NC(=O)[C@H](CCCCN)NC(=O)[C@H](Cc1c[nH]c2ccccc12)NC(=O)[C@H](CCCCN)NC(C)=O)C(=O)NCC(=O)N[C@@H](CCCCN)C(=O)N[C@H](C(=O)N[C@@H](CC(C)C)C(=O)N[C@@H](CCCCN)C(=O)N[C@H](C(=O)N[C@@H](CC(C)C)C(N)=O)C(C)C)C(C)C (Ac-KWKLFKKIGKVLKVL-NH2) | 1.5 | 0.4 | 43% | 67% | 0.8 | 56% | 3 |  | 
5 | 0.5 µM (≈ 0.942 µg/mL) | 16 µM (≈ 30.2 µg/mL) | > 16 µM | 0.5 µM (≈ 0.942 µg/mL) | 0.25 µM (≈ 0.471 µg/mL) | CC[C@H](C)[C@H](NC(=O)[C@H](CCCCN)NC(=O)[C@H](CCCCN)NC(=O)[C@H](Cc1ccccc1)NC(=O)[C@H](CCCCN)NC(=O)[C@H](CCCCN)NC(=O)[C@H](Cc1c[nH]c2ccccc12)NC(=O)[C@H](CCCCN)NC(C)=O)C(=O)NCC(=O)N[C@@H](CCCCN)C(=O)N[C@H](C(=O)N[C@@H](CC(C)C)C(=O)N[C@@H](CCCCN)C(=O)N[C@H](C(=O)N[C@@H](CC(C)C)C(N)=O)C(C)C)C(C)C (Ac-KWKKFKKIGKVLKVL-NH2) | 22 | 11 | 88% | 9% | 0.7 | 86% | 44 |  | 
6 | 0.5 µM (≈ 0.906 µg/mL) | 0.5 µM (≈ 0.906 µg/mL) | 1 µM (≈ 1.81 µg/mL) | 2 µM (≈ 3.62 µg/mL) | 0.5 µM (≈ 0.906 µg/mL) | CC[C@H](C)[C@H](NC(=O)[C@H](CCCCN)NC(=O)[C@H](CCCCN)NC(=O)[C@H](Cc1ccccc1)NC(=O)[C@H](CC(C)C)NC(=O)[C@H](CCCCN)NC(=O)[C@H](Cc1c[nH]c2ccccc12)NC(=O)[C@H](CCCCN)NC(C)=O)C(=O)NCC(=O)N[C@@H](C)C(=O)N[C@H](C(=O)N[C@@H](CC(C)C)C(=O)N[C@@H](CCCCN)C(=O)N[C@H](C(=O)N[C@@H](CC(C)C)C(N)=O)C(C)C)C(C)C (Ac-KWKLFKKIGAVLKVL-NH2) | 2.2 | 0.56 |  | 45% | 1.1 |  | 2.2 | 21% | 16%
7 | 0.25 µM (≈ 0.457 µg/mL) | 16 µM (≈ 29.2 µg/mL) | > 16 µM | 0.5 µM (≈ 0.914 µg/mL) | 0.5 µM (≈ 0.914 µg/mL) | CC[C@H](C)[C@H](NC(=O)[C@H](CCCCN)NC(=O)[C@H](CCCCN)NC(=O)[C@H](Cc1ccccc1)NC(=O)[C@H](CCCCN)NC(=O)[C@H](CCCCN)NC(=O)[C@H](Cc1c[nH]c2ccccc12)NC(=O)[C@H](CCCCN)NC(C)=O)C(=O)NCC(=O)N[C@@H](C)C(=O)N[C@H](C(=O)N[C@@H](CC(C)C)C(=O)N[C@@H](CCCCN)C(=O)N[C@H](C(=O)N[C@@H](CC(C)C)C(N)=O)C(C)C)C(C)C (Ac-KWKKFKKIGAVLKVL-NH2) | 9.5 | 4.8 | 81% | 21% | 0.3 | 73% | 9.5 |  | 
